Measured values from ChEMBL document CHEMBL1149910, “2-(6-aryl-3(Z)-hexen-1,5-diynyl)anilines as a new class of potent antitubulin agents” (J Med Chem, 2008).

What was measured:
Type in all cases: functional
K562 [1] = experiment: Cell cycle arrest in human K562 cells assessed as accumulation at G0/G1 phase at 50 uM after 24 hrs by flow cytometry
Procedure, shortened: (§1)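 K-562 human leukemia cells were grown in RPMI 1640 with 10% fetal calf serum, glutamine and penicillin/streptomycin at 37 °C in 5% CO₂. Cells were exposed to compound at 50 µM for 24 h, then pelleted and PBS-washed. They were fixed in ice-cold ethanol for 30 min, treated with 1 mg/mL RNase A at 37 °C for 30 min, and stained with propidium iodide and Triton X-100 for 30 min at room temperature in the dark. Per-phase and sub-G1 percentages came from flow cytometry gating.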

K562 [2] = experiment: Cell cycle arrest in human K562 cells assessed as accumulation at S phase at 50 uM after 24 hrs by flow cytometry; procedure, shortened: as §1
K562 [3] = experiment: Cell cycle arrest in human K562 cells assessed as accumulation at G2/M phase at 50 uM after 24 hrs by flow cytometry; procedure, shortened: as §1
K562 [4] = experiment: Cell cycle arrest in human K562 cells assessed as accumulation at sub-G1 phase at 50 uM after 24 hrs by flow cytometry; procedure, shortened: as §1
K562 [5] = experiment: Cytotoxicity against human K562 cells
Procedure, shortened: (§2)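 Tested in the NCI in vitro antitumor screening protocol across a tumor cell line panel. GI₅₀ is the concentration producing a 50% reduction in cell growth.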

HCT-15 = experiment: Cytotoxicity against human HCT15 cells; procedure, shortened: as §2
SNB-75 = experiment: Cytotoxicity against human SNB75 cells; conditions: read-out: pGI50 (converted); procedure, shortened: as §2
UACC-62 = experiment: Cytotoxicity against human UACC62 cells; conditions: read-out: pGI50 (converted)
Procedure, shortened: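 NCI in vitro antitumor screening protocol; GI50 taken as the concentration giving 50% reduction in cell growth.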

OVCAR-3 = experiment: Cytotoxicity against human OVCAR-3 cells; procedure, shortened: as §2
MDA-MB-231 [6] = experiment: Cytotoxicity against human MDA-MB-231 cells; procedure, shortened: as §2
MDA-MB-435 = experiment: Cytotoxicity against human MDA-MB-435 cells; procedure, shortened: as §2
MDA-MB-231 [7] = experiment: Cell cycle arrest in human MDA-MB-231 cells assessed as accumulation of 2N cells at 2 uM after 24 hrs by flow cytometry
MDA-MB-231 [8] = experiment: Cell cycle arrest in human MDA-MB-231 cells assessed as accumulation at sub-G1 phase at 2 uM after 24 hrs by flow cytometry
MDA-MB-231 [9] = experiment: Cell cycle arrest in human MDA-MB-231 cells assessed as accumulation of 4N cells at 2 uM after 24 hrs by flow cytometry
MDA-MB-231 [10] = experiment: Cell cycle arrest in human MDA-MB-231 cells assessed as accumulation of >4N cells at 2 uM after 24 hrs by flow cytometry
MDA-MB-231 [11] = experiment: Cell cycle arrest in human MDA-MB-231 cells assessed as accumulation of 2N cells at 2 uM after 72 hrs by flow cytometry
MDA-MB-231 [12] = experiment: Cell cycle arrest in human MDA-MB-231 cells assessed as accumulation at sub-G1 phase at 2 uM after 72 hrs by flow cytometry
MDA-MB-231 [13] = experiment: Cell cycle arrest in human MDA-MB-231 cells assessed as accumulation of 4N cells at 2 uM after 72 hrs by flow cytometry
MDA-MB-231 [14] = experiment: Cell cycle arrest in human MDA-MB-231 cells assessed as accumulation of >4N cells at 2 uM after 72 hrs by flow cytometry

| Compound | Activity (K562 [1]) | Activity (K562 [2]) | Activity (K562 [3]) | Activity (K562 [4]) | GI50 (K562 [5]) | GI50 (HCT-15) | GI50 (SNB-75) | GI50 (UACC-62) | GI50 (OVCAR-3) | GI50 (MDA-MB-231 [6]) | GI50 (MDA-MB-435) | Activity (MDA-MB-231 [7]) | Activity (MDA-MB-231 [8]) | Activity (MDA-MB-231 [9]) | Activity (MDA-MB-231 [10]) | Activity (MDA-MB-231 [11]) | Activity (MDA-MB-231 [12]) | Activity (MDA-MB-231 [13]) | Activity (MDA-MB-231 [14]) |
| --- | --- | --- | --- | --- | --- | --- | --- | --- | --- | --- | --- | --- | --- | --- | --- | --- | --- | --- | --- |
| Nc1ccccc1C#C/C=C\C#Cc1ccc([N+](=O)[O-])cc1 | 35% | 46.2% | 18.8% | 15.78% | – | – | – | – | – | – | – | – | – | – | – | – | – | – | – |
| Nc1ccccc1C#C/C=C\C#Cc1ccccc1OC(F)(F)F | 4.5% | 24.1% | 71.4% | 30.55% | 2.51 µM | 3.98 µM | 2.51 µM | 6.31 µM | 3.98 µM | 5.01 µM | 1.26 µM | – | – | – | – | – | – | – | – |
| COc1ccc(/C=C\c2cc(OC)c(OC)c(OC)c2)cc1O [COMBRETASTATIN A4] | – | – | – | – | 0.0316 µM | 0.0316 µM | 0.794 µM | 0.01 µM | 0.0398 µM | 0.01 µM | 0.0316 µM | – | – | – | – | – | – | – | – |
| Nc1ccccc1C#C/C=C\C#Cc1ccccc1[N+](=O)[O-] | 42.7% | 41% | 16.3% | 11.13% | 0.501 µM | 0.794 µM | 12.6 µM | 2 µM | 3.98 µM | 0.398 µM | 0.398 µM | – | – | – | – | – | – | – | – |
| Nc1ccccc1C#C/C=C\C#CC#C/C=C\C#Cc1ccccc1N | 22.8% | 25% | 52.2% | 9.19% | 0.794 µM | 3.98 µM | 3.16 µM | 2 µM | 2.51 µM | 1.58 µM | 3.16 µM | – | – | – | – | – | – | – | – |
| CCOC(=O)c1ccccc1C#C/C=C\C#Cc1ccccc1N | 5.9% | 12.7% | 81.4% | 28.68% | – | – | – | – | – | – | – | – | – | – | – | – | – | – | – |
| Nc1ccccc1C#C/C=C\C#Cc1c(F)c(F)c(F)c(F)c1F | 43.6% | 38.5% | 17.9% | 27.34% | 15.8 µM | 15.8 µM | 39.8 µM | 12.6 µM | 15.8 µM | 2.51 µM | 15.8 µM | – | – | – | – | – | – | – | – |
| Nc1ccccc1C#C/C=C\C#Cc1ccc(F)cc1F | 32.5% | 33.1% | 34.4% | 10.04% | 5.01 µM | 12.6 µM | – | 15.8 µM | 6.31 µM | 15.8 µM | 2.51 µM | – | – | – | – | – | – | – | – |
| COc1cc2c(c(OC)c1OC)-c1ccc(OC)c(=O)cc1[C@@H](NC(C)=O)CC2 [COLCHICINE] | – | – | – | – | 0.0126 µM | 0.126 µM | 0.0251 µM | 0.0251 µM | 0.0158 µM | 0.316 µM | 0.01 µM | 10.2% | 23.3% | 55.2% | 11.3% | 6.9% | 60% | 21.6% | 11.5% |
| Nc1ccccc1C#C/C=C\C#Cc1ccccc1F | 22.1% | 40.9% | 37% | 11.5% | 3.16 µM | 5.01 µM | – | 7.94 µM | 3.16 µM | 10 µM | 2 µM | – | – | – | – | – | – | – | – |
